Experimental findings from ChEMBL document CHEMBL2417461, “Spectroscopic, computational modeling and cytotoxicity of a series of meso-phenyl and meso-thienyl-BODIPYs” (Bioorg Med Chem, 2013) are described below.

What is called IC50 is the concentration at which inhibition is half-maximal. A lower IC50 goes with greater potency in that assay.

In series [1] the test system is HEp-2. In words: Phototoxicity in human Hep2 cells incubated for 24 hrs followed by 1.5 J/cm'2 light irradiation for 20 mins measured after 24 hrs by Cell Titre Blue assay. The settings on record: HEp-2, light or radiation study. Type of series: functional, cell-based. The procedure, abridged:
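HEp2 cells given 3.125–200 μM compound for 24 h at 37 °C, then washed and refed. Irradiated on ice for 20 min with a 100 W halogen lamp through a 610 nm long-pass filter and a water IR filter, about 1.5 J/cm². After 24 h more, 20% Cell Titer Blue for 4 h, read at 570/615 nm. IC50 from dose–response curves.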

Series [2] in a line: Dark toxicity in human Hep2 cells after 24 hrs by Cell Titre Blue assay. The settings on record: HEp-2 cells. Type of series: cell-based. In outline: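 HEp2 cells seeded 15,000/well. Compound at 12.5–400 μM (vehicle DMSO/Cremophor EL) for 24 h at 37 °C in the dark, five replicates per concentration. Washed, then 20% Cell Titer Blue for 4 h. Fluorescence read at 570/615 nm as % viable cells, IC50 taken from dose–response curves.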

Series [3] in a line: Ratio of IC50 for dark toxicity in human Hep2 cells to IC50 for phototoxicity in human Hep2 cells. The class given is cell-based. The settings on record: HEp-2 cells, read-out: Ratio IC50.
Series [4] in a line: Cellular uptake in human Hep2 cell mitochondria at 10 uM after 24 hrs by micro plate reader analysis. The class given is ADME. The settings on record: hep-2, 24 h. In outline: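 HEp2 cells (DMEM:AMEM 50:50, 10% FBS) seeded 15,000/well, grown overnight, then given 10 μM compound in medium with 5% FBS for 0–24 h. Washed with PBS, lysed in 0.25% Triton X-100. Compound fluorescence read at 355/520 nm against standard curve, cell number by CyQuant at 485/520 nm. Uptake given per cell.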

Series [5] can be described thus: Induction of singlet oxygen generation assessed as decrease in DPBF absorbance at 5 uM followed by 71 W light irradiation for 1 hr by spectrophotometry. The class given is physicochemical. In outline:
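Compound at 5 μM with 50 μM DPBF in DMSO, 2 mL, irradiated 1 h with a 71 W source through a 500 nm long-pass filter. DPBF absorbance at 410 nm sampled every 15 min. Rate of absorbance decrease referenced to methylene blue at equal concentration.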

Molecule `COC(=O)c1ccc(C2=C3C(C)=CC(C)=[N+]3[B-](F)(F)n3c(C)cc(C)c32)cc1` had an IC50 in series [1] above 100 µM. The molecule further had an IC50 at 24 h in series [2] above 400 µM. In addition, the selectivity ratio in series [3] was above 4.

In the case of `COc1cc(OC)cc(C2=C3C(C)=C(I)C(C)=[N+]3[B-](F)(F)n3c(C)c(I)c(C)c32)c1`, the Drug uptake entry in series [4] is given as “Active”. In series [1], it took 4 µM to reach half-maximal inhibition (IC50). The molecule also showed an IC50 at 24 h in series [2] above 400 µM. Besides, the outcome in series [5] was Active. The selectivity ratio in series [3] is above 100.

For the molecule `CC1=C(I)C(C)=[N+]2C1=C(c1c(F)c(F)c(F)c(F)c1F)c1c(C)c(I)c(C)n1[B-]2(F)F`, the IC50 in series [1] is above 200 µM. The 50% inhibitory concentration (IC50) at 24 h in series [2] was above 400 µM. In addition, the selectivity ratio in series [3] was above 2.

Turning to `CC1=CC(C)=[N+]2C1=C(c1ccc(-c3ccc(Br)s3)s1)c1c(C)cc(C)n1[B-]2(F)F`, in series [1], the IC50 came to 82 µM. In series [2], this molecule came in with a concentration for half-maximal inhibition (IC50) at 24 h above 300 µM. Also, the selectivity ratio in series [3] was above 3.5.

`CC1=C(I)C(C)=[N+]2C1=C(c1ccc(Br)s1)c1c(C)c(I)c(C)n1[B-]2(F)F` had an IC50 in series [1] above 200 µM. In addition, in series [2], the IC50 at 24 h is above 400 µM. For the same molecule, the selectivity ratio in series [3] is above 2.

In the case of `CC1=CC(C)=[N+]2C1=C(c1cccs1)c1c(C)cc(C)n1[B-]2(F)F`, the IC50 in series [1] is above 100 µM. This molecule also displayed an IC50 at 24 h in series [2] above 300 µM. In addition, in series [3], the selectivity ratio was above 3.

In turn, `COC(=O)c1ccc(C2=C3C(C)=C(I)C(C)=[N+]3[B-](F)(F)n3c(C)c(I)c(C)c32)cc1` returned an IC50 in series [1] above 200 µM. The molecule also yielded an IC50 at 24 h in series [2] above 400 µM. Besides, the selectivity ratio in series [3] was above 2.

As to `CC1=C(I)C(C)=[N+]2C1=C(c1ccc(Br)cc1)c1c(C)c(I)c(C)n1[B-]2(F)F`, in series [4], the Drug uptake entry is “Active”. Besides, the IC50 in series [1] was determined as 28 µM. The IC50 at 24 h in series [2] is above 400 µM. In addition, the selectivity ratio in series [3] is above 15.

Turning to `CC1=C(I)C(C)=[N+]2C1=C(c1ccc(-c3cccs3)s1)c1c(C)c(I)c(C)n1[B-]2(F)F`, in series [1], the IC50 is above 200 µM. The IC50 at 24 h in series [2] was above 400 µM. Besides, the selectivity ratio in series [3] is above 2.

With `CC1=C(I)C(C)=[N+]2C1=C(c1ccccc1)c1c(C)c(I)c(C)n1[B-]2(F)F`, the Drug uptake entry in series [4] was “Active”. For the same molecule, the IC50 in series [1] is 27 µM. Further, the IC50 at 24 h in series [2] was above 400 µM. For the same molecule, the result in series [5] was Active. For the same molecule, the selectivity ratio in series [3] was above 15.

Turning to `CC1=C(I)C(C)=[N+]2C1=C(c1ccc(-c3ccc(Br)s3)s1)c1c(C)c(I)c(C)n1[B-]2(F)F`, in series [4], the Drug uptake result is reported as “Active”. In addition, half-maximal inhibition in series [1] (IC50) was put at 3.5 µM. In series [2], the half-inhibitory concentration (IC50) at 24 h came out at 8 µM. Also, the outcome in series [5] was Active. Further, in series [3], the selectivity ratio worked out at 2.3.

With `COc1ccc(C2=C3C(C)=C(I)C(C)=[N+]3[B-](F)(F)n3c(C)c(I)c(C)c32)cc1OC`, in series [4], the Drug uptake entry is on record as “Active”. The molecule also returned a 50% inhibitory concentration (IC50) in series [1] of 7.5 µM. For the same molecule, the IC50 at 24 h in series [2] is above 400 µM. Moreover, the outcome in series [5] was Active. Also, the selectivity ratio in series [3] is above 53.

In the case of `CC1=C(I)C(C)=[N+]2C1=C(c1cc(C(C)(C)C)cc(C(C)(C)C)c1)c1c(C)c(I)c(C)n1[B-]2(F)F`, the IC50 in series [1] is above 200 µM. The molecule further gave an IC50 at 24 h in series [2] above 400 µM. Besides, the selectivity ratio in series [3] is above 2.

`CC1=C(I)C(C)=[N+]2C1=C(c1cccs1)c1c(C)c(I)c(C)n1[B-]2(F)F`: the Drug uptake result in series [4] was “Active”. This molecule returned an IC50 in series [1] of 14 µM. The same molecule gave an IC50 at 24 h in series [2] above 400 µM. In addition, the result in series [5] was Active. Besides, the selectivity ratio in series [3] was above 30.

`CC1=CC(C)=[N+]2C1=C(c1ccc(-c3cccs3)s1)c1c(C)cc(C)n1[B-]2(F)F` had a concentration for half-maximal inhibition (IC50) in series [1] above 100 µM. Also, the IC50 at 24 h in series [2] is above 400 µM. Moreover, the selectivity ratio in series [3] is above 4.
